Assay [1] concerns the target T1, Kinesin-like protein KIF11 (Homo sapiens, UniProt P52732).
T1 sequence (P52732 whole entry): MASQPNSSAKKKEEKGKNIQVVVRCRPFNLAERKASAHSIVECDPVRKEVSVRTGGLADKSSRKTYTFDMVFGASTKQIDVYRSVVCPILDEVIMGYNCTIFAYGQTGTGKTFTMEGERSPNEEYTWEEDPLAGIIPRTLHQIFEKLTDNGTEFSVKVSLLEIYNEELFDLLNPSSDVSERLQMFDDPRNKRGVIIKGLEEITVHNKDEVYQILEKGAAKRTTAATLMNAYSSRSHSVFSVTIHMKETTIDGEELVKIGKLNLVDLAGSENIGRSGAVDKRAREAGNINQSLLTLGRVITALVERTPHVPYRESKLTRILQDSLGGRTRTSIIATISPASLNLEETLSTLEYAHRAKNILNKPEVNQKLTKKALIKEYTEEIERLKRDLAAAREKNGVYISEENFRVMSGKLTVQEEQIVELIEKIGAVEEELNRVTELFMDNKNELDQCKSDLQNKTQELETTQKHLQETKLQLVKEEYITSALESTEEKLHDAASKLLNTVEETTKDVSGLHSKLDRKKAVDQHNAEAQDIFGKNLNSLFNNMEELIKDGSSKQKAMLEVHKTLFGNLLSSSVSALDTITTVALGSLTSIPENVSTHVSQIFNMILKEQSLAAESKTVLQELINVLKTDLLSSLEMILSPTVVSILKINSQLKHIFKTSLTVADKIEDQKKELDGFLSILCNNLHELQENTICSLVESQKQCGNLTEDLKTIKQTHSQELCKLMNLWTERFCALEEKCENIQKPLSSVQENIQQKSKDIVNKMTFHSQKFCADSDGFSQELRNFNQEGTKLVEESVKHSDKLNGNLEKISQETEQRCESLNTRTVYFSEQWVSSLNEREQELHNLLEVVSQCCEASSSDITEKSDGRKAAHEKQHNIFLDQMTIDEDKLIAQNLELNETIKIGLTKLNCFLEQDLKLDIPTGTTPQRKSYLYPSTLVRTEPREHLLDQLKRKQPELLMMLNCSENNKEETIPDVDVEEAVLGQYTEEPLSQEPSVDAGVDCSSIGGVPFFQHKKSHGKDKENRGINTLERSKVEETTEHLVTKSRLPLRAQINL
In words: Inhibition of human Eg5 expressed in Escherichia coli assessed as microtubule-activated ATPase activity by spectrophotometry. A digest of the protocol: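 Eg5 residues 2-386 expressed from pET28a in E. coli (0.5 mM IPTG, 20 h at 20 °C), purified on SP-Sepharose then Mono-Q, and dialyzed into PIPES pH 7.5 ATPase buffer. Assay contained 20 mM PIPES pH 7.5, 5.0 mM MgCl2, 1 mM EGTA, paclitaxel-stabilized MTs, ATP and 2% DMSO. Started with ATP, 37 °C for 30 min; Pi detected by malachite green with citrate stop, A610. No-enzyme and no-MT backgrounds subtracted; means of ≥3 experiments.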

The subject of the next assay is A549. In words: Antiproliferative activity against human A549 cells after 48 hrs by SRB assay. As to conditions: A549, 48 h.
The next assay has as its system AGS. Put plainly: Antiproliferative activity against human AGS cells after 48 hrs by SRB assay. On the technique in general: In SRB staining, fixed cells bind dye roughly in proportion to their protein.
Another assay has as its system PC-3. Put plainly: Antiproliferative activity against human PC3 cells after 48 hrs by SRB assay. As to conditions: PC-3, 48 h.
In the next assay the test system is HepG2. Put plainly: Antiproliferative activity against human HepG2 cells after 48 hrs by SRB assay. As to conditions: HepG2, 48 h.
The test system of the next assay is HT-29. In words: Antiproliferative activity against human HT-29 cells after 48 hrs by SRB assay. As to conditions: HT-29, 48 h.

As usually defined, the IC50 is the concentration needed to halve the response being measured. On to `CC(=O)N1CCc2c([nH]c3ccc(C)cc23)C1c1c[nH]c2ccccc12` (racemic), for which the IC50 in assay [1] is 0.051 µM; in the assay on A549, above 10 µM.
`NCCCN1CCc2c([nH]c3ccc(Cl)cc23)C1c1cccc(O)c1` (racemic): the results for the concentration for half-maximal inhibition (IC50) (in assay [1]; in the assay with A549) were 0.204 µM and 6.73 µM, respectively.
As for `CCOC(=O)C1Cc2c([nH]c3ccccc23)C(c2cccc(O)c2)N1C(=O)CC` (racemic), the values for the IC50 (in assay [1]; with A549) were 0.075 µM and above 10 µM, respectively.
Turning to `CCOC(=O)C1Cc2c([nH]c3ccccc23)C(c2cccc(O)c2)N1C(C)=O` (racemic), the figures for the IC50 (in assay [1]; in the assay on A549) were 0.724 µM and above 10 µM, respectively.
Turning to `CC(=O)N1CCc2c([nH]c3ccc(Cl)cc23)C1c1c[nH]c2ccccc12` (racemic), the half-maximal inhibitory concentration (IC50) was 0.337 µM in assay [1] and 9.8 µM in the assay with A549.
As for `Cc1ccc2[nH]c3c(c2c1)CCN(C(=O)C(C)C)C3c1c[nH]c2ccccc12` (racemic), the IC50 is 0.216 µM in assay [1] and above 10 µM in the assay with A549.
Consider `CCC(c1nc2cc(Cl)ccc2c(=O)n1Cc1ccccc1)N(CCCN(C)C)C(=O)c1ccc(Br)cc1` (stereo not given) [CK0106023], for which the 50% inhibitory concentration (IC50) in assay [1] is 0.049 µM; in the assay with AGS it was 5.1 µM; in the assay with PC-3 it was above 10 µM; in the assay with A549 it was 7.02 µM; in the assay on HepG2 it was above 10 µM; in the assay on HT-29, 3.33 µM.
For the molecule `NCCC(=O)N1CCc2c([nH]c3ccc(Cl)cc23)C1c1c[nH]c2ccccc12` (racemic), the half-maximal inhibitory concentration (IC50) in assay [1] is 0.043 µM; in the assay with AGS, 6.16 µM; with PC-3 it was 1.55 µM; with A549, 1.79 µM; in the assay with HepG2 it was above 10 µM; in the assay on HT-29, 6.28 µM.
`CC(C)Oc1cccc(C2c3[nH]c4ccc(Cl)cc4c3CCN2CCN)c1` (racemic): the IC50 was 8.39 µM in the assay on AGS; above 10 µM in the assay with PC-3; 8.7 µM in the assay on A549; above 10 µM in the assay with HepG2; 7.44 µM in the assay on HT-29.
In the case of `O=C(NCCO)C1Cc2c([nH]c3ccccc23)C(c2cccc(O)c2)N1` (racemic), the values for the IC50 (in assay [1]; with A549) were 0.29 µM and above 10 µM, respectively.
In the case of `Cc1ccc2[nH]c3c(c2c1)CCN(Cc1ccccc1)C3c1cccc(O)c1` (racemic), the values for the IC50 (in assay [1]; with A549) were 12.4 µM and 6.86 µM, respectively.
For the molecule `CCCC(=O)N1CCc2c([nH]c3ccc(Cl)cc23)C1c1c[nH]c2ccccc12` (racemic), the 50% inhibitory concentration (IC50) is 0.163 µM in assay [1]; 7.06 µM in the assay on AGS; 7.29 µM in the assay with PC-3; 9.11 µM in the assay with A549; 7.64 µM in the assay on HepG2; 5.86 µM in the assay on HT-29.
Consider `Cc1ccc2[nH]c3c(c2c1)CCN(CCN)C3c1cccc(O)c1` (racemic), for which the IC50 in assay [1] is 0.237 µM; with A549, 7.79 µM.
With `CN1CCc2c([nH]c3ccc(Cl)cc23)C1c1cccc(O)c1` (racemic), the IC50 was 0.664 µM in assay [1]; 0.75 µM with AGS; above 10 µM in the assay with PC-3; 1.38 µM in the assay with A549; above 10 µM in the assay with HepG2; 7.4 µM in the assay on HT-29.
Regarding `CCC(=O)N1C(C(=O)O)Cc2c([nH]c3ccccc23)C1c1cccc(O)c1` (racemic), the IC50 in assay [1] was 0.118 µM; in the assay with A549, above 10 µM.
For the molecule `Cc1ccc2[nH]c3c(c2c1)CCN(CCCCN)C3c1cccc(O)c1` (racemic), the IC50 in assay [1] stood at 0.454 µM; with A549, 9.19 µM.
In the same order, the values of `CCCN1CCc2c([nH]c3ccc(Cl)cc23)C1c1cccc(O)c1` (racemic) are 0.169 µM and 1.55 µM.
In the same order, the values of `Oc1cccc(C2c3[nH]c4ccc(Cl)cc4c3CCN2Cc2ccccc2)c1` (racemic) are 0.71 µM and 5.7 µM.
For `NCCN1CCc2c([nH]c3ccc(Cl)cc23)C1c1cccc(O)c1` (racemic) the same measures were 0.007 µM and 8.7 µM.
For `NCCNC(=O)C1Cc2c([nH]c3ccccc23)C(c2cccc(O)c2)N1` (racemic), the half-maximal inhibitory concentration (IC50) is 0.065 µM in assay [1] and above 10 µM in the assay with A549.
As for `Cc1ccc2[nH]c3c(c2c1)CCN(CCCN)C3c1cccc(O)c1` (racemic), the IC50 in assay [1] turned out to be 0.083 µM; in the assay on A549, 6.86 µM.
As for `Nc1ccc(C(=O)N2CCc3c([nH]c4ccc(Cl)cc34)C2c2cccc(O)c2)cc1` (racemic), the 50% inhibitory concentration (IC50) in assay [1] was found to be 0.076 µM; in the assay with AGS it was 6.07 µM; with PC-3, 7.3 µM; with A549, 6.66 µM; in the assay with HepG2, 8.52 µM; in the assay with HT-29, 6.3 µM.
For `CCCC(=O)N1C(C(=O)O)Cc2c([nH]c3ccccc23)C1c1cccc(O)c1` (racemic), the IC50 in assay [1] is 3.45 µM; in the assay with A549, above 10 µM.
In the same order, the values of `CCCC(=O)N1CCc2c([nH]c3ccc(C)cc23)C1c1c[nH]c2ccccc12` (racemic) are below 0.001 µM and above 10 µM.
Regarding `CC(N)C(=O)N1CCc2c([nH]c3ccc(Cl)cc23)C1c1cccc(O)c1` (stereo not given), the IC50 in assay [1] is 0.483 µM; in the assay on A549 it was 5.65 µM.
Consider `NCCCCN1CCc2c([nH]c3ccc(Cl)cc23)C1c1cccc(O)c1` (racemic), for which the IC50 in assay [1] was found to be 0.347 µM; in the assay with A549, 9.06 µM.
`CC(C)C(=O)N1CCc2c([nH]c3ccc(Cl)cc23)C1c1c[nH]c2ccccc12` (racemic): the results for the half-maximal inhibitory concentration (IC50) (in assay [1]; in the assay on A549) were 1.7 µM and 6.83 µM, respectively.
Take `NCCC(=O)N1CCc2c([nH]c3c(Cl)cccc23)C1c1cccc(O)c1` (racemic): the IC50 in assay [1] is 0.04 µM; in the assay on AGS it was 1.31 µM; in the assay with PC-3 it was 1.28 µM; with A549 it was 0.94 µM; in the assay on HepG2, 7.47 µM; with HT-29 it was 5.75 µM.
On to `CCCC(=O)N1C(C(=O)OCC)Cc2c([nH]c3ccccc23)C1c1cccc(O)c1` (racemic), for which the IC50 was 0.224 µM in assay [1] and above 10 µM in the assay on A549.
For `Cc1ccc2[nH]c3c(c2c1)CCN(C(=O)c1ccc(N)cc1)C3c1cccc(O)c1` (racemic), the half-inhibitory concentration (IC50) in assay [1] is 0.05 µM; in the assay on AGS, 8.86 µM; with PC-3, above 10 µM; in the assay with A549, 7.93 µM; in the assay with HepG2 it was above 10 µM; with HT-29, 7.47 µM.
In the case of `Cc1ccc2[nH]c3c(c2c1)CCN(C)C3c1cccc(O)c1` (racemic), the half-inhibitory concentration (IC50) was 0.462 µM in assay [1] and 8.73 µM in the assay on A549.
In the case of `CCOC(=O)C1Cc2c([nH]c3ccccc23)C(c2cccc(O)c2)N1C(=O)C(C)C` (racemic), the 50% inhibitory concentration (IC50) is 0.38 µM in assay [1] and above 10 µM in the assay with A549.
